Only some compounds are listed: those with a hit (about 5.4% of all), similar ones and a draw of the others.
Ecoli WT expand: blocks growth of wild type E. coli BW25113; 98,000 compounds, 0.15% hits; OD600 absorbance; growth inhibition, % at 100 µM; AID 710;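 active means growth inhibition above about 50% at one test dose, limit read from the data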;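 further: growth measured after 20 h incubation at 37 °C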
tolC growth inh: growth inhibitors of E. coli BW25113 tolC mutant. 65,000 compounds, 2.2% hits. growth inhibition, % at 10 µM (by protocol). OD615;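 active means growth inhibition at or above a cutoff equal to the mean over every tested compound plus 3 SD, cut at about 60% in these data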;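 further: growth measured after 20 h incubation at 37 °C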
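test system = E. coli BW25113 ΔtolC::kan bacteria | medium = LB with kanamycin 50 µg/mL | signal = OD at 615 nm | schedule = 37 °C, 20 h exposure | evaluation = % inhibition of E. coli growth | compound dosing = one dose of 10 µM final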
PLAP act: activators of human placental alkaline phosphatase. P05187. purified PLAP enzyme, luminescent substrate read-out; hits give high values. activation fold at 20 µM. 96,000 compounds, 1.2% hits. AID 696; in the data active means activation fold above about 2
HePTP inh: blocks human HePTP tyrosine phosphatase. AID 521. P35236. 110,000 compounds, 0.64% hits. recombinant HePTP phosphatase activity, OD absorbance. inhibition, % at 20 µM; in the data active means inhibition above about 50%;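 further: plate controls were vehicle for no effect and reference inhibitor for full effect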
Target sequence (P35236 whole entry, looked up): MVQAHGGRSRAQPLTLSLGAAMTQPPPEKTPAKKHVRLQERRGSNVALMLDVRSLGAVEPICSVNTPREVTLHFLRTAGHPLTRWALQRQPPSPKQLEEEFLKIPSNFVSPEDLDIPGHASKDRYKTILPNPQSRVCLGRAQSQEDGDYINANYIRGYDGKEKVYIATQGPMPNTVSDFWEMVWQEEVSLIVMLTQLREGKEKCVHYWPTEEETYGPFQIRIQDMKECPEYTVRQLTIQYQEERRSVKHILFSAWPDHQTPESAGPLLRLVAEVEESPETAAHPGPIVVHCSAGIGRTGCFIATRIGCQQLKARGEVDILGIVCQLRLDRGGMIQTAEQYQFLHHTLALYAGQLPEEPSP
PostGolgi ctrl: growth of the yeast control strain, post-Golgi counter-screen; AID 738; 98,000 compounds, 5% hits; efflux-deficient yeast background strain, growth absorbance A615, 16 h; inhibition, % at 10 µM
PostGolgi yeast: growth inhibition of a yeast mutant, post-Golgi transport screen; post-Golgi transport phenotypic cell assay; inhibition, % at 10 µM; 98,000 compounds, 0.9% hits; AID 739;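 further: yeast cells grown in 1536-well plates; yeast grown about 18 h at 30C before absorbance read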
* marks the source's active call; other numbers are inactive results; . = no result given. Unless noted, no stated cut-off is given here; in the data, active means inhibition above about 30%; inactive means the rest.

SMILES | Ecoli WT expand | tolC growth inh | PLAP act | HePTP inh | PostGolgi ctrl | PostGolgi yeast
CCOc1ccc(S(=O)(=O)N2Cc3ccccc3CC2C(=O)NCCCn2ccnc2)cc1 (stereo not given) | 1 | 6 | 1.6 | 6 | 34* | -4
Oc1cccc(-c2nc3ccc4ccccc4c3c3c2CCC3)c1 | -10 | . | 1.7 | . | 44* | 55*
O=c1c2ccccc2sn1-c1ccccc1 | 100* | . | 1 | . | 16 | 5
CCN1CCc2c(sc(NC(=O)Nc3ccc(Cl)cc3)c2C(N)=O)C1 | . | . | . | 101* | . | .
Clc1ccc(Sc2oc(/C=N/n3cnnc3)cc2Br)cc1 | 3 | 4 | 0.9 | 5 | 47* | 4
CCOC(=O)N1CCN(C(=O)Nc2ccc3nc4c5ccccc5c5ccccc5c4nc3c2)CC1 | . | . | . | -3 | . | .
Cc1ccc2[nH]c(C(=O)N/N=C/c3ccncc3)c(-c3ccccc3)c2c1 | . | . | . | 4 | . | .
COc1ccc(N(CC(=O)Nc2cccc3ccccc23)S(C)(=O)=O)cc1Cl | . | . | . | -11 | . | .
Cc1ccc(-n2c(C)cc(C(=O)COC(=O)c3c(C)noc3C)c2C)cc1 | -9 | 82* | 1 | 8 | 22 | -3
Cc1cc(C)cc(Nc2cc(=O)n(C3CCCCC3)c(=O)[nH]2)c1 | -14 | 83* | 0.9 | 2 | 2 | 4
COCCCNc1ccnc2c(Cl)cccc12 | 10 | -12 | 0.8 | 6 | -4 | 31*
CCCCN(CCCC)C(=O)CSc1nnc2n(C)c(=O)c3c4c(sc3n12)CCCC4 | -4 | 4 | . | 4 | 34* | 4
Cc1nn(Cc2ccccc2)c(C)c1C(=O)OCC(=O)c1cc(C)n(C2CC2)c1C | -6 | 65* | 1.3 | 3 | -3 | -7
COc1ccc(/C=C/C(=O)Nc2ccc(Oc3ccccc3)cc2)cc1OC | . | . | . | -1 | . | .
CC1=C(C(=O)Nc2ccccc2)C(c2ccc(-c3ccccc3)cc2)NC(=S)N1 (stereo not given) | . | . | . | -13 | . | .
O=C(/C=C/c1ccccc1)NC(=S)Nc1ccc(Cl)cc1Cl | . | . | . | -6 | . | .
C=CCN(CC=C)C(=O)C1CC(=O)N(c2ccc(Br)cc2)C1 (stereo not given) | 1 | -8 | 1.7 | 2 | -14 | -5
Cc1ccc(C)c(N2CCN(C(=O)C3CCN(c4nc(C)cc(C)n4)CC3)CC2)c1 | -21 | 29 | 1.7 | -10 | 46* | 6
O=C(O)C1CC(=O)N(c2ccc(Br)cc2)C1 (stereo not given) | -2 | -21 | 1 | -3 | 42* | -7
CCOc1ccc2nc(SCC(=O)Nc3cc(C)cc(C)c3)sc2c1 | . | . | . | 8 | . | .
O=C(NC(NNc1ccc([N+](=O)[O-])cc1)(C(F)(F)F)C(F)(F)F)c1ccc(Cl)cc1 | -8 | . | 0.9 | . | 58* | 21
CCCn1c(=S)[nH]c2cc(C(=O)N3CCCC(C(=O)OCC)C3)ccc2c1=O (stereo not given) | -8 | 16 | 1.2 | -7 | 9 | 0
CCCOC(=O)c1ccc(NS(=O)(=O)Cc2ccccc2)cc1 | . | . | . | 10 | . | .
O=C(COc1ccccc1[N+](=O)[O-])Nc1ccc2oc(-c3cccnc3)nc2c1 | . | . | . | 8 | . | .
Cc1ccc(C(O)(C(=O)NCc2ccc(N(C)C)cc2)c2ccc(C)cc2)cc1 | . | . | . | 23 | . | .
SMILES | Ecoli WT expand | tolC growth inh | PLAP act | HePTP inh | PostGolgi ctrl | PostGolgi yeast
Cc1ccc(-c2cc(C(F)(F)F)n3ncc(C(=O)NCC4CCCO4)c3n2)cc1 (stereo not given) | . | . | . | -3 | . | .
COc1cc(OC)cc(C(=O)N(Cc2nc(-c3cccc(C)c3)no2)C(C)C)c1 | -10 | 67* | 1.5 | -1 | 10 | -5
COc1ccc(C2CC(c3ccc(OC)cc3)n3nc(NC(=O)c4ccco4)nc3N2)cc1 (stereo not given) | -4 | 43 | 1.8 | -7 | 31* | 5
Cc1ccc(OCc2nnc(SCc3nc4ccccc4[nH]3)n2Cc2ccco2)cc1 | 3 | 26 | 1.9 | 6 | 32* | -4
CC(C)(C)NC(=O)C1CN(S(=O)(=O)c2ccccc2)CCN1S(=O)(=O)c1ccccc1 (stereo not given) | 24 | 16 | 1.1 | -2 | 2 | -3
Cc1cc(SCC#N)n2nc(C)c(-c3ccccc3)c2n1 | 26 | 61* | 1.3 | 7 | 15 | 16
CCN(CC)c1ccc(/C=N/Nc2nc(-c3cc4cccc(OC)c4oc3=O)cs2)c(O)c1 | . | . | . | -12 | . | .
O=C1OC(c2ccc3c(c2)OCO3)N(C(=O)c2ccc(Cl)c(Cl)c2)c2ccccc21 (stereo not given) | -19 | . | 1.1 | . | 30* | -3
CC(C)NC(=O)c1ccccc1-c1nc(-c2ccccc2Cl)no1 | 1 | 6 | 1 | 2 | 8 | -3
CCCC(=Nc1cccc([N+](=O)[O-])c1)C1=C(O)CC(C)(C)CC1=O | . | . | . | 61* | . | .
CCN1C(=O)N(COC(C)=O)C2C1N(COC(C)=O)C(=O)N2CC (stereo not given) | . | . | . | -7 | . | .
CC(C)CCN1CC(O)=C(c2nc3ccccc3[nH]2)C1=N | -7 | . | 1.4 | . | 24 | 29
Cc1ccc(-c2nn(-c3ccccc3)c3[nH]c(=O)c(CNCCN(C)C)cc23)cc1 | . | 45 | 2.7* | -8 | . | .
COc1ccc2cc(CCNC(=O)c3ccc(Br)o3)c(=O)[nH]c2c1 | -1 | 42 | 0.9 | -9 | 99* | 13
O=C(Nc1ccn(Cc2c(F)c(F)c(F)c(F)c2F)n1)c1ccc(COc2ccccc2Cl)cc1 | -5 | . | 0.8 | . | 0 | 0
